Laboratory results: ChEMBL document CHEMBL1150215, “Strychnogucines A and B, two new antiplasmodial bisindole alkaloids from Strychnos icaja” (J Nat Prod, 2001)

Legend:
Plasmodium falciparum [1] = assay: Antiplasmodial activity against chloroquine-sensitive Plasmodium falciparum FCA 20 Ghana by [3H]hypoxanthine uptake; format: functional, organism-based
Outline: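 Asexual erythrocytic stages kept in continuous in vitro culture (Trager and Jensen method). Eight 4-fold dilutions per sample, final concentrations 20 μg/mL down to 0.0012 μg/mL, each tested in duplicate. Growth read as [³H]hypoxanthine incorporation (Desjardins method, Mirovsky modification). Results given as mean ± standard deviation; differences assessed by Student's t-test, p ≤ 0.05.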

Plasmodium falciparum [2] = assay: Antiplasmodial activity against chloroquine-resistant Plasmodium falciparum PFB Brazil by [3H]hypoxanthine uptake; format: functional, organism-based
Outline: (§1)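 Continuous asexual erythrocytic P. falciparum culture (Trager and Jensen). Samples tested as eight 4-fold dilutions, final 20 µg/mL down to 0.0012 µg/mL, in duplicate. Growth read by [3H]hypoxanthine incorporation (Desjardins method, Mirovsky modification). IC50 given as mean ± standard deviation. Differences were tested by Student's t-test at p ≤ 0.05.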

Plasmodium falciparum [3] = assay: Antiplasmodial activity against chloroquine-sensitive Plasmodium falciparum F32-Tanzania by [3H]hypoxanthine uptake; format: functional, organism-based
Outline: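 Asexual erythrocytic stages kept in continuous in vitro culture (Trager and Jensen method). Eight 4-fold dilutions per sample, final concentrations 20 μg/mL down to 0.0012 μg/mL, each tested in duplicate. Growth read as [³H]hypoxanthine incorporation (Desjardins method, Mirovsky modification).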

KB = assay: Cytotoxicity against human KB cells by WST1 assay; format: cell-based
Outline: (§2)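 Cells grown as in earlier work and exposed to samples in 96-well microplates. Viability read by colorimetric assay with the tetrazolium salt WST-1. Emetine and usambarensine base run as reference compounds. Results given as IC50 in μM.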

[4] = Selectivity index, ratio of IC50 for human WI38 cells to IC50 for chloroquine-sensitive Plasmodium falciparum FCA 20 Ghana; format: toxicity, cell-based, WI-38; settings: WI38 cells versus Plasmodium falciparum FCA 20 Ghana, read-out: Ratio IC50
Outline: (§3)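 SI is cytotoxicity IC50 divided by antiplasmodial IC50. Cytotoxicity was measured on cultured KB cancer cells or WI38 human fibroblasts in microplates by WST-1 tetrazolium colorimetric assay, with emetine and usambarensine as references.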

[5] = Selectivity index, ratio of IC50 for human KB cells to IC50 for chloroquine-resistant Plasmodium falciparum W2 Indochina; format: toxicity, cell-based; settings: KB cells versus Plasmodium falciparum W2 Indochina, read-out: Ratio IC50; outline: as §3
[6] = Cytotoxicity against human WI38 cells by WST1 assay; format: cell-based; settings: WI-38; outline: as §2
[7] = Selectivity index, ratio of IC50 for human KB cells to IC50 for chloroquine-sensitive Plasmodium falciparum FCA 20 Ghana; format: toxicity, cell-based; settings: KB cells versus Plasmodium falciparum FCA 20 Ghana, read-out: Ratio IC50; outline: as §3
Plasmodium falciparum [8] = assay: Antiplasmodial activity against chloroquine-resistant Plasmodium falciparum W2 Indochina by [3H]hypoxanthine uptake; format: functional, organism-based; outline: as §1
[9] = Selectivity index, ratio of IC50 for human WI38 cells to IC50 for chloroquine-resistant Plasmodium falciparum W2 Indochina; format: toxicity, cell-based, WI-38; settings: WI38 cells versus Plasmodium falciparum W2 Indochina, read-out: Ratio IC50; outline: as §3

With `C/C=C1/CN2[C@@H](C3=C[C@@H]4[C@@H]5N(C3=O)c3ccccc3[C@@]53CCN5C/C(=C/CO)[C@@H]4C[C@H]53)C[C@@]34c5ccccc5N5C(=O)CC=C([C@H]1C[C@H]23)[C@H]54` the IC90 (Plasmodium falciparum [1]) was 4.35 µM, the IC50 (Plasmodium falciparum [2]) was 0.431 µM and the IC90 (Plasmodium falciparum [2]) was 1.64 µM. It also gave an IC50 (Plasmodium falciparum [3]) of 1.26 µM, an IC90 (Plasmodium falciparum [3]) of 5.35 µM and an IC50 (KB) of 16.2 µM. The selectivity ratio [4] was 19.8, the selectivity ratio [5] was 116 and the IC50 [6] was 16.8 µM. The selectivity ratio [7] was 19.1, the IC90 (Plasmodium falciparum [8]) was 1.35 µM and the selectivity ratio [9] was 120.

`CCN(CC)CCCC(C)Nc1ccnc2cc(Cl)ccc12` (stereo unspecified) [CHLOROQUINE] showed an IC90 (Plasmodium falciparum [1]) of 0.119 µM, an IC90 (Plasmodium falciparum [2]) of 1.54 µM and an IC90 (Plasmodium falciparum [3]) of 0.063 µM. It also gave an IC90 (Plasmodium falciparum [8]) of 1.75 µM.

With `CC[C@H]1CN2CCc3cc(OC)c(OC)cc3[C@@H]2C[C@@H]1C[C@H]1NCCc2cc(OC)c(OC)cc21` [EMETINE] the IC50 (KB) was 0.056 µM.

`C/C=C1/CN2[C@@H](C3=C[C@@H]4[C@@H]5N(C3=O)c3ccccc3[C@@]53CCN5C/C(=C/C)[C@@H]4C[C@H]53)C[C@@]34c5ccccc5N5C(=O)CC=C([C@H]1C[C@H]23)[C@H]54` [ISOSUNGUCINE] showed an IC90 (Plasmodium falciparum [1]) of 7.06 µM, an IC50 (KB) of 9 µM and a selectivity ratio [4] of 7. It also gave a selectivity ratio [5] of 34, an IC50 [6] of 9.2 µM and a selectivity ratio [7] of 6.8. It also gave an IC90 (Plasmodium falciparum [8]) of 1.72 µM and a selectivity ratio [9] of 34.7.

`OC(c1cc(C(F)(F)F)nc2c(C(F)(F)F)cccc12)C1CCCCN1` (stereo unspecified) [MEFLOQUINE] gave an IC50 (Plasmodium falciparum [2]) of 0.002 µM, an IC90 (Plasmodium falciparum [2]) of 0.006 µM and an IC90 (Plasmodium falciparum [3]) of 0.354 µM.

Compound `C=C[C@H]1CN2CC[C@H]1C[C@H]2[C@H](O)c1ccnc2ccc(OC)cc12` [QUININE] has an IC90 (Plasmodium falciparum [1]) of 1.91 µM and an IC90 (Plasmodium falciparum [8]) of 1.72 µM.

In the case of `C/C=C1/CN2[C@@H]([C@@H]3C(=O)N4c5ccccc5[C@@]56CCN7CC8=CCO[C@@H]3[C@@H]([C@H]45)[C@H]8C[C@H]76)C[C@@]34c5ccccc5N5C(=O)CC=C([C@H]1C[C@H]23)[C@H]54` [STRYCHNOGUCINE A], the IC50 (Plasmodium falciparum [1]) is reported as 2.31 µM, the IC90 (Plasmodium falciparum [1]) is reported as 6.98 µM and the IC50 (Plasmodium falciparum [2]) is reported as 3.2 µM. The IC90 (Plasmodium falciparum [2]) was 9.4 µM, the IC50 (Plasmodium falciparum [3]) was 4.81 µM and the IC90 (Plasmodium falciparum [3]) was 9.54 µM.

`O=C1C[C@@H]2OCC=C3CN4[C@@H](C5=C[C@@H]6[C@@H]7N(C5=O)c5ccccc5[C@@]75CCN7C/C(=C/CO)[C@@H]6C[C@H]75)C[C@]56c7ccccc7N1[C@H]5[C@@H]2[C@H]3C[C@H]46` [STRYCHNOGUCINE B] showed an IC90 (Plasmodium falciparum [1]) of 3.79 µM, an IC50 (Plasmodium falciparum [2]) of 0.202 µM and an IC90 (Plasmodium falciparum [2]) of 1.15 µM. The IC50 (Plasmodium falciparum [3]) was 0.51 µM, the IC90 (Plasmodium falciparum [3]) was 3.23 µM and the IC50 (KB) was greater than 15 µM. The selectivity ratio [4] was 25.1, the selectivity ratio [5] was greater than 176 and the IC50 [6] was 15.5 µM. For the same compound, the selectivity ratio [7] was greater than 24.3 and the selectivity ratio [9] was 182.

`C/C=C1/CN2CC[C@]34c5ccccc5N5C(=O)C([C@H]6C[C@]78c9ccccc9N9C(=O)C=C[C@@H]([C@H]97)[C@H]7C[C@@H]8N6C/C7=C/C)=C[C@H]([C@H]53)[C@H]1C[C@H]24` [SUNGUCINE] showed an IC90 (Plasmodium falciparum [1]) of 26.3 µM, an IC50 (KB) of 6.2 µM and a selectivity ratio [4] of 0.8. The selectivity ratio [5] was 0.6, the IC50 [6] was 6 µM and the selectivity ratio [7] was 0.8. The IC90 (Plasmodium falciparum [8]) was 33.1 µM and the selectivity ratio [9] was 0.6.

For `C/C=C1/CN2CCc3c([nH]c4ccccc34)[C@@H]2C[C@@H]1Cc1nccc2c1[nH]c1ccccc12` [USAMBARENSINE], the IC50 (KB) was 9.7 µM, the selectivity ratio [4] was 3.1 and the selectivity ratio [5] was 36.6. For the same compound, the IC50 [6] was 4.62 µM, the selectivity ratio [7] was 14.8 and the selectivity ratio [9] was 7.8.
